Residues, ends and D or L forms follow the SMILES beside them.
Tests used:
[1] = target: T1, Gastrin/cholecystokinin type B receptor (Rattus norvegicus, UniProt P30553); assay: Binding affinity by competitive inhibition of the radioligand [3H]pCCK-8 at Cholecystokinin type B receptor from rat cerebral cortex membrane; format: tissue-based
T1 sequence (P30553 whole entry): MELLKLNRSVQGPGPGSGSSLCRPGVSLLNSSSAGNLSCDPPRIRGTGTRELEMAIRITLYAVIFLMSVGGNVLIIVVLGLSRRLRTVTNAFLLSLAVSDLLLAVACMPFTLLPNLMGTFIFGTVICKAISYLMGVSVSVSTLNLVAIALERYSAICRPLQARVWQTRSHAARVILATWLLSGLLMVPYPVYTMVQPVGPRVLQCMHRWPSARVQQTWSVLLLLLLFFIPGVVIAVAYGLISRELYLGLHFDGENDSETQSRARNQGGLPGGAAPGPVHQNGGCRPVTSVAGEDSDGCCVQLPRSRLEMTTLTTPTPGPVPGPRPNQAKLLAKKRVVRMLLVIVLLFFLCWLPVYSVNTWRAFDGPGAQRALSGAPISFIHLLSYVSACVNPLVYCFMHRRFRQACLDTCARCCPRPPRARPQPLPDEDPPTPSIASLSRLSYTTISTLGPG

[2] = target: T2, Cholecystokinin receptor type A (Rattus norvegicus, UniProt P30551); assay: Binding affinity by competitive inhibition of the radioligand [3H]pCCK-8 at Cholecystokinin type A receptor from rat pancreas
T2 sequence (P30551 whole entry): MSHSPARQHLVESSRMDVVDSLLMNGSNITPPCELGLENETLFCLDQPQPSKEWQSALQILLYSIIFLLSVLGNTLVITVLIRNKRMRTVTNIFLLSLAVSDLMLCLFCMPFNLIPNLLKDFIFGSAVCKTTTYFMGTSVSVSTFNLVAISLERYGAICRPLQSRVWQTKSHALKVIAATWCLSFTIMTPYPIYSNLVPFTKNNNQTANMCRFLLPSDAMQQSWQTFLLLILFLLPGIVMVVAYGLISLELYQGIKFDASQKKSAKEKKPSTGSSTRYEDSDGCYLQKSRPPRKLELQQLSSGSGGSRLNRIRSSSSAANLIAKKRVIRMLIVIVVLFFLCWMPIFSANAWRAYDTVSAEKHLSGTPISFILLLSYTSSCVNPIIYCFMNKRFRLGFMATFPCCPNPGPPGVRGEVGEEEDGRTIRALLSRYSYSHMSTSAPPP
How it was run: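 Rat pancreas homogenized in Pipes HCl pH 6.5 with 30 mM MgCl2, centrifuged twice at 50000g, 4 °C. Membranes (0.2 mg protein/tube) incubated with 0.5 nM [3H]pCCK-8 plus bacitracin and soybean trypsin inhibitor (0.2 mg/mL each) for 120 min at 25 °C. Ki from displacement curves by Cheng–Prusoff. Seven concentrations in triplicate, at least three experiments.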

Rattus norvegicus [3] = assay: Compound (CCK1 antagonist) was administered orally for the effect of increase in plasma amylase activity induced by caerulein in rat at the dose of 1 mg/kg; format: functional; conditions: route oral
How it was run: (§1)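 Caerulein pancreatitis in fasted (24 h) male Wistar rats (190–210 g): four hourly sc injections of 10 µg/kg. Antagonist dosed orally (0.25 mL/100 g; 0.1 or 1 mg/kg) 60 min before the first caerulein injection. Plasma drawn 3 h after the final injection. Amylase and lipase activities read with commercial kits, in IU/mL. Comparisons by ANOVA plus Scheffé's test against caerulein.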

Rattus norvegicus [4] = assay: Compound (CCK1 antagonist) was administered orally for the effect of increase in plasma lipase activity induced by caerulein in rat at the dose of 1 mg/kg; format: functional; conditions: route oral; how it was run: as §1
Rattus norvegicus [5] = assay: Compound (CCK1 antagonist) was administered intraperitoneally for the effect of increase in plasma amylase activity induced by caerulein in rat at the dose of 1 mg/kg; format: functional; conditions: route intraperitoneal
How it was run: (§2)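 Male Wistar rats (190–210 g), fasted 24 h, given four sc caerulein injections (10 µg/kg) at hourly intervals. Antagonist given ip (0.25 mL/100 g; 0.1 or 1 mg/kg) 30 min before the first caerulein dose. Blood taken 3 h after the last injection. Plasma amylase and lipase measured by commercial kits, in IU/mL. Statistics by ANOVA with Scheffé's test against caerulein alone.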

Rattus norvegicus [6] = assay: Compound (CCK1 antagonist) was administered orally for the effect of increase in plasma amylase activity induced by caerulein in rat at the dose of 0.1 mg/kg; format: functional; conditions: route oral; how it was run: as §1
Rattus norvegicus [7] = assay: Compound (CCK1 antagonist) was administered intraperitoneally for the effect of increase in plasma amylase activity induced by caerulein in rat at the dose of 0.1 mg/kg; format: functional; conditions: route intraperitoneal; how it was run: as §2
Rattus norvegicus [8] = assay: Compound (CCK1 antagonist) was administered intraperitoneally for the effect of increase in plasma lipase activity induced by caerulein in rat at the dose of 1 mg/kg; format: functional; conditions: route intraperitoneal; how it was run: as §2
Rattus norvegicus [9] = assay: Compound (CCK1 antagonist) was administered intraperitoneally for the effect of increase in plasma lipase activity induced by caerulein in rat at the dose of 0.1 mg/kg; format: functional; conditions: route intraperitoneal; how it was run: as §2
Rattus norvegicus [10] = assay: Compound (CCK1 antagonist) was administered orally for the effect of increase in plasma lipase activity induced by caerulein in rat at the dose of 0.1 mg/kg; format: functional; conditions: route oral; how it was run: as §1
Rattus norvegicus [11] = assay: Compound (CCK1 antagonist) was administered intraperitoneally for the effect of increase in plasma lipase activity induced by caerulein in rat
Rattus norvegicus [12] = assay: Compound (CCK1 antagonist) was administered orally for the effect of increase in plasma lipase activity induced by caerulein in rat; format: functional; how it was run: as §1
Rattus norvegicus [13] = assay: Compound (CCK1 antagonist) was administered intraperitoneally for the effect of increase in plasma amylase activity induced by caerulein in rat; format: functional; how it was run: as §2
Rattus norvegicus [14] = assay: Compound (CCK1 antagonist) was administered orally for the effect of increase in plasma amylase activity induced by caerulein in rat.; format: functional; how it was run: as §1

Compound	IC50 [1] [µM]	IC50 [2] [µM]	other results
N#C[C@@H](N[C@@H]1CCCN2C(=O)N(Cc3ccccc3)C(=O)C[C@H]12)[C@H](Cc1c[nH]c2ccccc12)NC(=O)OCc1ccccc1	> 10	> 1	
N[C@@H](Cc1c[nH]c2ccccc12)C(=O)N[C@@H]1CCCN2C(=O)N(Cc3ccccc3)C(=O)C[C@H]12	> 10	> 1	
O=C(N[C@H]1CCCN2C(=O)N(Cc3ccccc3)C(=O)C[C@@H]12)[C@H](Cc1c[nH]c2ccccc12)NC(=O)C12CC3CC(CC(C3)C1)C2	4.39	0.486	
CC(C)(C)OC(=O)N1Cc2[nH]c3ccccc3c2CC1C(=O)N[C@H]1CCCN2C(=O)N(Cc3ccccc3)C(=O)C[C@@H]12 (some centres undefined)	> 10	> 1	
O=C(Cc1c[nH]c2ccccc12)N[C@H]1CCCN2C(=O)N(Cc3ccccc3)C(=O)C[C@@H]12.O=C(N[C@@H]1CCCN2C(=O)N(Cc3ccccc3)C(=O)C[C@H]12)c1c[nH]c2ccccc12	> 10	> 1	
O=C(N[C@@H]1CCCN2C(=O)N(Cc3ccccc3)C(=O)C[C@@H]12)c1cc2ccccc2[nH]1.O=C(N[C@H]1CCCN2C(=O)N(Cc3ccccc3)C(=O)C[C@H]12)c1cc2ccccc2[nH]1	> 10	> 1	
CC(C)(C)OC(=O)N[C@](C)(Cc1c[nH]c2ccccc12)C(=O)N[C@@H]1CCCN2C(=O)N(Cc3ccccc3)C(=O)C[C@@H]12.CC(C)(C)OC(=O)N[C@](C)(Cc1c[nH]c2ccccc12)C(=O)N[C@H]1CCCN2C(=O)N(Cc3ccccc3)C(=O)C[C@H]12	> 10		
CC(C)(C)OC(=O)N[C@@H](Cc1c[nH]c2ccccc12)C(=O)N[C@H]1CCCN2C(=O)N(Cc3ccccc3)C(=O)C[C@@H]12	6.15	0.0227	
CC(C)(C)OC(=O)N[C@@H](Cc1c[nH]c2ccccc12)[C@H](C#N)N[C@@H]1CCCN2C(=O)N(Cc3ccccc3)C(=O)CC12 (single isomer, unassigned)	> 10	0.00769	
CC(C)(C)OC(=O)N[C@@H](Cc1c[nH]c2ccccc12)[C@@H](C#N)N[C@@H]1CCCN2C(=O)N(Cc3ccccc3)C(=O)CC12 (single isomer, unassigned)	> 10	0.0326	
CC(C)(C)NC(=O)N[C@@H](Cc1c[nH]c2ccccc12)C(=O)N[C@@H]1CCCN2C(=O)N(Cc3ccccc3)C(=O)CC12 (single isomer, unassigned)	> 10	0.00091	Increase in plasma amylase (Rattus norvegicus [3]): 19967 IU ml-1; Increase in plasma lipase (Rattus norvegicus [4]): 1062 IU ml-1; Increase in plasma amylase (Rattus norvegicus [5]): 5326 IU ml-1; Increase in plasma amylase (Rattus norvegicus [6]): 28939 IU ml-1; Increase in plasma amylase (Rattus norvegicus [7]): 27103 IU ml-1; Increase in plasma lipase (Rattus norvegicus [8]): 36 IU ml-1; Increase in plasma lipase (Rattus norvegicus [9]): 1667 IU ml-1; Increase in plasma lipase (Rattus norvegicus [10]): 2200 IU ml-1
CC(C)(C)OC(=O)N[C@@H](Cc1c[nH]c2ccccc12)C(=O)N[C@@H]1CCCN2C(=O)N(Cc3ccccc3)C(=O)CC12 (single isomer, unassigned) [IQM-95333]	> 10	0.00159	Increase in plasma amylase (Rattus norvegicus [3]): 31205 IU ml-1; Increase in plasma lipase (Rattus norvegicus [4]): 1948 IU ml-1; Increase in plasma amylase (Rattus norvegicus [5]): 2721 IU ml-1; Increase in plasma amylase (Rattus norvegicus [6]): 37753 IU ml-1; Increase in plasma amylase (Rattus norvegicus [7]): 35985 IU ml-1; Increase in plasma lipase (Rattus norvegicus [8]): 112 IU ml-1; Increase in plasma lipase (Rattus norvegicus [9]): 1943 IU ml-1; Increase in plasma lipase (Rattus norvegicus [10]): 2837 IU ml-1
CSCC[C@H](NC(=O)[C@H](Cc1c[nH]c2ccccc12)NC(=O)CNC(=O)[C@@H](NC(=O)[C@H](Cc1ccc(OS(=O)(=O)O)cc1)NC(=O)[C@H](CC(=O)O)NC(=O)[C@H](CCC(N)=O)NC(=O)[C@@H]1CCC(=O)N1)[C@@H](C)O)C(=O)N[C@@H](CC(=O)O)C(=O)N[C@@H](Cc1ccccc1)C(N)=O [CAERULIN] (HELM PEPTIDE1{[Glp].Q.D.[O=C([C@H](Cc1ccc(OS(=O)(=O)O)cc1)N[*:1])[*:2]].T.G.W.M.D.F.[am]}$$$$V2.0)			Increase in plasma lipase (Rattus norvegicus [11]): 3100 IU ml-1; Increase in plasma lipase (Rattus norvegicus [12]): 2801 IU ml-1; Increase in plasma amylase (Rattus norvegicus [13]): 52101 IU ml-1; Increase in plasma amylase (Rattus norvegicus [14]): 39293 IU ml-1
CN1C(=O)[C@@H](NC(=O)c2cc3ccccc3[nH]2)N=C(c2ccccc2)c2ccccc21 [DEVAZEPIDE]			Increase in plasma amylase (Rattus norvegicus [3]): 4578 IU ml-1; Increase in plasma lipase (Rattus norvegicus [4]): 57 IU ml-1; Increase in plasma amylase (Rattus norvegicus [5]): 3650 IU ml-1; Increase in plasma amylase (Rattus norvegicus [6]): 7733 IU ml-1; Increase in plasma amylase (Rattus norvegicus [7]): 8793 IU ml-1; Increase in plasma lipase (Rattus norvegicus [8]): 26 IU ml-1; Increase in plasma lipase (Rattus norvegicus [9]): 125 IU ml-1; Increase in plasma lipase (Rattus norvegicus [10]): 871 IU ml-1

Further lines, with some results ahead:

IC50 [1] [µM]	IC50 [2] [µM]	Compound	other results
> 10	> 1	N[C@@H](Cc1c[nH]c2ccccc12)C(=O)N[C@H]1CCCN2C(=O)N(Cc3ccccc3)C(=O)C[C@@H]12	
> 10	0.0657	CC(C)(C)OC(=O)N[C@@H](Cc1ccccc1)C(=O)N[C@@H]1CCCN2C(=O)N(Cc3ccccc3)C(=O)C[C@H]12	
> 10		CC(C)(C)OC(=O)N1Cc2[nH]c3ccccc3c2CC1C(=O)N[C@@H]1CCCN2C(=O)N(Cc3ccccc3)C(=O)C[C@H]12 (some centres undefined)	
> 10	> 1	N#C[C@H](N[C@@H]1CCCN2C(=O)N(Cc3ccccc3)C(=O)C[C@H]12)[C@H](Cc1c[nH]c2ccccc12)NC(=O)OCc1ccccc1	
> 10	> 1	CC(C)(C)OC(=O)N[C@H](CN[C@@H]1CCCN2C(=O)N(Cc3ccccc3)C(=O)C[C@H]12)Cc1c[nH]c2ccccc12	
> 10	0.0424	CC(C)(C)OC(=O)N[C@@](C)(Cc1c[nH]c2ccccc12)C(=O)N[C@@H]1CCCN2C(=O)N(Cc3ccccc3)C(=O)C[C@@H]12.CC(C)(C)OC(=O)N[C@@](C)(Cc1c[nH]c2ccccc12)C(=O)N[C@H]1CCCN2C(=O)N(Cc3ccccc3)C(=O)C[C@H]12 (single isomer, unassigned)	
3.43	0.34	O=C(N[C@@H](Cc1c[nH]c2ccccc12)C(=O)N[C@H]1CCCN2C(=O)N(Cc3ccccc3)C(=O)CC12)OC1C2CC3CC(C2)CC1C3 (single isomer, unassigned)	
> 10	0.00443	CC(C)(C)CC(=O)N[C@@H](Cc1c[nH]c2ccccc12)C(=O)N[C@@H]1CCCN2C(=O)N(Cc3ccccc3)C(=O)CC12 (single isomer, unassigned)	Increase in plasma amylase (Rattus norvegicus [3]): 46591 IU ml-1; Increase in plasma lipase (Rattus norvegicus [4]): 3375 IU ml-1; Increase in plasma amylase (Rattus norvegicus [5]): 28015 IU ml-1; Increase in plasma amylase (Rattus norvegicus [6]): 51420 IU ml-1; Increase in plasma amylase (Rattus norvegicus [7]): 61102 IU ml-1; Increase in plasma lipase (Rattus norvegicus [8]): 1140 IU ml-1; Increase in plasma lipase (Rattus norvegicus [9]): 2956 IU ml-1; Increase in plasma lipase (Rattus norvegicus [10]): 3089 IU ml-1

Reference: ChEMBL document CHEMBL1132468, “5-(Tryptophyl)amino-1,3-dioxoperhydropyrido[1,2-c]pyrimidine-based potent and selective CCK(1) receptor antagonists: structural modifications at the tryptophan domain” (J Med Chem, 1999)
